# From ChEMBL document CHEMBL4350958, “Rational Design of Short Peptide Variants by Using Kunitzin-RE, an Amphibian-Derived Bioactivity Peptide, for Acquired Potent Broad-Spectrum Antimicrobial and Improved Therapeutic Potential of Commensalism Coinfection of Pathogens” (J Med Chem, 2019)
# Experiments:
# Staphylococcus aureus [1] = assay: Antibacterial activity against Staphylococcus aureus ATCC 29213 measured after 18 to 24 hrs in presence of NaCl; assay type: functional
# [2] = Therapeutic index, ratio of MHC10 for hemolytic activity in human RBC to MIC95 against Escherichia coli ATCC 25922; assay type: toxicity; conditions: human red blood cells (erythrocytes), pooled result: one value given for 9 cell lines, strains, targets or settings, read-out: TI
# Summary of the method: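 Therapeutic index = MHC divided by MIC. MHC is the lowest concentration giving >10% lysis of human RBC (1 h, 37 °C, 1-128 µM, A576). MIC is 95% growth inhibition by broth microdilution: bacteria in MHB 24 h at 37 °C; Candida in MOPS-buffered RPMI 1640 at (0.5–1) × 10^3 CFU mL−1, 48 h at 28 °C.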
# [3] = Antibacterial activity against Salmonella pullorum ATCC 7913 measured after 24 hrs; assay type: functional, Salmonella enterica subsp. enterica serovar Pullorum; conditions: Salmonella enterica, ATCC 7913, 24 h
# Summary of the method: (§1)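 Broth microdilution adapted from NCCLS. Mid-log bacteria were diluted in MHB to a final (0.5–1) × 10^5 CFU mL−1. Peptides were serially diluted in 0.2% BSA and mixed with an equal volume of cells. After 24 h at 37 °C, MIC was read at A492 as the lowest concentration inhibiting 95% of growth. At least three independent experiments, each with three technical replicates.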
# Escherichia coli [4] = assay: Antibacterial activity against Escherichia coli ATCC 25922 measured after 18 to 24 hrs in presence of MgCl2; assay type: functional
# Staphylococcus aureus [5] = assay: Antibacterial activity against Staphylococcus aureus ATCC 29213 measured after 24 hrs; assay type: functional; conditions: ATCC 29213, 24 h
# Summary of the method: (§2)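 Broth microdilution modified from NCCLS. Mid-log bacteria at (0.5–1) × 10^5 CFU mL−1 in MHB, mixed with peptides serially diluted in 0.2% BSA. Incubated 24 h at 37 °C, read at A492. MIC taken as lowest concentration giving 95% growth inhibition. At least three independent experiments, each with three technical replicates.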
# Escherichia coli [6] = assay: Antibacterial activity against Escherichia coli UB1005 measured after 24 hrs; assay type: functional; conditions: UB1005, 24 h; summary of the method: as §1
# Salmonella typhimurium = assay: Bactericidal activity against Salmonella typhimurium ATCC 14028 incubated for 24 hrs followed by replating on agar plate and measured after overnight incubation; assay type: functional, Salmonella enterica subsp. enterica serovar Typhimurium; conditions: Salmonella enterica, ATCC 14028, 24 h; read-out: MBC>99.9
# Summary of the method: (§3)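 Mid-log bacteria diluted in MHB to (0.5–1) × 10^5 CFU/mL and mixed 1:1 with peptide serially diluted in 0.2% BSA. After 24 h at 37 °C, 50 μL of each mixture was plated on agar and incubated overnight. MBC taken as the lowest concentration killing >99.9% of cells. At least three independent experiments, each with three technical replicates.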
# Escherichia coli [7] = assay: Antibacterial activity against Escherichia coli ATCC 25922 measured after 18 to 24 hrs in presence of FeCl3; assay type: functional
# Candida albicans [8] = assay: Antifungal activity against Candida albicans cgmcc2.2086 measured after 48 hrs in presence of ZnCl by broth microdilution method; assay type: functional; conditions: cgmcc2.2086, 48 h
# Staphylococcus aureus [9] = assay: Antibacterial activity against Staphylococcus aureus ATCC 25923 measured after 24 hrs; assay type: functional; conditions: ATCC 25923, 24 h; summary of the method: as §2
# Staphylococcus aureus [10] = assay: Antibacterial activity against Staphylococcus aureus ATCC 29213 measured after 18 to 24 hrs in presence of CaCl2; assay type: functional
# Escherichia coli [11] = assay: Antibacterial activity against Escherichia coli K99 measured after 24 hrs; assay type: functional; conditions: K99, 24 h; summary of the method: as §1
# [12] = Conformational stability in 50% trifluoro-ethyl alcohol assessed as alpha-helical structural propensity by measuring absorption spectra at minimum dichroic band at 35 uM by CD spectra analysis; assay type: physicochemical
# Summary of the method: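 CD spectra from 190 to 250 nm of peptide at 35 μM in 10 mM PBS, 30 mM SDS micelles or 50% TFE, recorded in a 1.0-mm quartz cell. Ellipticity was converted to mean residue ellipticity. Three independent scans, each averaged over more than 3 runs.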
# [13] = test system: Staphylococcus epidermidis; assay: Bactericidal activity against Staphylococcus epidermidis ATCC 12228 incubated for 24 hrs followed by replating on agar plate and measured after overnight incubation; assay type: functional; conditions: ATCC 12228, 24 h, read-out: MBC>99.9; summary of the method: as §3
# Escherichia coli [14] = assay: Antibacterial activity against Escherichia coli ATCC 25922 measured after 18 to 24 hrs in presence of NaCl; assay type: functional
# Staphylococcus aureus [15] = assay: Antibacterial activity against Staphylococcus aureus ATCC 29213 measured after 18 to 24 hrs in presence of FeCl3; assay type: functional
# [16] = Cytotoxicity against mouse RAW264.7 cells assessed as cell viability at 2 to 64 uM measured after 18 to 24 hrs by MTT assay relative to control; assay type: cell-based; conditions: RAW264.7 cells, read-out: Activity
# Summary of the method: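 MTT assay: RAW264.7 cells seeded at 1.0–2.0×10^4 per well and exposed to peptide (2–64 µM) for 18–24 h at 37 °C in 5% CO2. MTT (0.5 mg/mL) added for 4 h, formazan dissolved in DMSO, read at 570 nm. At least three independent experiments with triplicate wells.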
# Escherichia coli [17] = assay: Bactericidal activity against Escherichia coli K99 incubated for 24 hrs followed by replating on agar plate and measured after overnight incubation; assay type: functional; conditions: K99, 24 h, read-out: MBC>99.9; summary of the method: as §3
# Pseudomonas aeruginosa = assay: Antibacterial activity against Pseudomonas aeruginosa ATCC 27853 measured after 24 hrs; assay type: functional; conditions: ATCC 27853, 24 h; summary of the method: as §1
# Candida albicans [18] = assay: Antifungal activity against Candida albicans cgmcc2.2086 measured after 48 hrs in presence of KCl by broth microdilution method; assay type: functional; conditions: cgmcc2.2086, 48 h
# Candida tropicalis = assay: Antifungal activity against Candida tropicalis cgmcc2.1975 measured after 48 hrs by broth microdilution method; assay type: functional; conditions: cgmcc2.1975, 48 h
# Summary of the method: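 Modified CLSI M27-A2 microdilution. Yeast colonies were diluted in MOPS-buffered RPMI 1640 to a final (0.5–1) × 10^3 CFU mL−1 and mixed with an equal volume of peptide serially diluted in 0.2% BSA. After 48 h at 28 °C, MIC was read at A492 as the lowest concentration inhibiting 95% of growth. At least three independent experiments, each with three technical replicates.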
# Staphylococcus aureus [19] = assay: Bactericidal activity against methicillin-resistant Staphylococcus aureus ATCC 43300 incubated for 24 hrs followed by replating on agar plate and measured after overnight incubation; assay type: functional; conditions: ATCC 43300, 24 h, read-out: MBC>99.9
# Summary of the method: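 After the 24 h, 37 °C MHB microdilution MIC assay, 50 μL from each well was plated on agar and incubated overnight. MBC taken as lowest peptide concentration killing >99.9% of cells. At least three independent experiments, each with three technical replicates.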
# Erythrocyte = assay: Hemolytic activity in human RBC measured after 1 hr; assay type: ADME, cell-based
# Summary of the method: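 Fresh healthy-donor human erythrocytes at ~1% (v/v) in PBS pH 7.4, mixed 1:1 with peptide (1–128 µM), 1 h at 37 °C. After centrifugation at 1000×g, supernatant hemoglobin read at 576 nm. Untreated cells set 0% and 0.1% Triton X-100 set 100%. MHC defined as the concentration giving >10% hemolysis. Three or more independent experiments, triplicates.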
# Candida albicans [20] = assay: Antifungal activity against Candida albicans cgmcc2.2086 measured after 48 hrs in presence of NH4Cl by broth microdilution method; assay type: functional; conditions: cgmcc2.2086, 48 h
Substance,MIC95 (Staphylococcus aureus [1]) [µM],selectivity ratio [2],MIC95 [3] [µM],MIC95 (Escherichia coli [4]) [µM],MIC95 (Staphylococcus aureus [5]) [µM],MIC95 (Escherichia coli [6]) [µM],MBC (Salmonella typhimurium) [µM],MIC95 (Escherichia coli [7]) [µM],MIC95 (Candida albicans [8]) [µM],MIC95 (Staphylococcus aureus [9]) [µM],MIC95 (Staphylococcus aureus [10]) [µM],MIC95 (Escherichia coli [11]) [µM],Activity [12] [nm],MBC [13] [µM],MIC95 (Escherichia coli [14]) [µM],MIC95 (Staphylococcus aureus [15]) [µM],viability at up to 64 µM [16] [%],MBC (Escherichia coli [17]) [µM],MIC95 (Pseudomonas aeruginosa) [µM],MIC95 (Candida albicans [18]) [µM],also measured
H-AARRILRWIFR-NH2,64,59.3,4,8,4,4,8,8,8,8,8,4,208 to 222,8,64,4,90 to 100,8,8,16,MIC95 (Candida tropicalis): 4 µM; MBC (Staphylococcus aureus [19]): 8 µM; MHC10 (Erythrocyte): > 128 µM; MIC95 (Candida albicans [20]): 8 µM
H-AARIILRGRFR-NH2,> 128,54.3,4,16,8,4,8,4,> 128,16,64,2,208 to 222,16,64,8,90 to 100,8,16,128,MIC95 (Candida tropicalis): 16 µM; MBC (Staphylococcus aureus [19]): 8 µM; MHC10 (Erythrocyte): > 128 µM; MIC95 (Candida albicans [20]): > 128 µM
H-AARIILRIRFR-NH2,8,37.3,2,16,2,4,4,4,8,2,16,4,208 to 222,4,8,2,90 to 100,4,16,8,MIC95 (Candida tropicalis): 4 µM; MBC (Staphylococcus aureus [19]): 4 µM; MHC10 (Erythrocyte): 128 µM; MIC95 (Candida albicans [20]): 8 µM
H-AARIILRWRFR-NH2,4,94.1,2,4,1,4,4,4,8,2,2,2,208 to 222,4,8,1,90 to 100,4,4,8,MIC95 (Candida tropicalis): 4 µM; MBC (Staphylococcus aureus [19]): 1 µM; MHC10 (Erythrocyte): > 128 µM; MIC95 (Candida albicans [20]): 8 µM
